What is called chromatographic logD is a lipophilicity value derived from retention on a column. A high value points to higher lipophilicity. A word on the fraction unbound: it is free concentration divided by total concentration. As a reminder, the Ki is the dissociation constant of the complex between target and ligand, obtained from inhibition or displacement. Low readings indicate higher affinity, high ones lower affinity. In general, inhibition refers to the share of the control response that was lost under treatment.

Data set [1] is described as follows: Experimental distribution coefficient logD7.4. The conditions noted are these: pH 7.4. It counts as physicochemical.
Another data set addresses human serum albumin (Homo sapiens, UniProt P02768). The experiment in a line: Plasma protein binding estimated by an HPLC-based method. It counts as in vitro ADME.
A further data set relates to NRF2‐ARE pathway. The experiment in a line: AREc32 luciferase reporter gene assay. It counts as cell-based. The conditions noted are these: for ARE specificity ratio, SR: SR = IC10/ECIR1.5, AREc32 cells, 24 h exposure. The essentials:
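AREc32 cells in DMEM+GlutaMAX with 10% FBS and pen/strep, 2650/well, attached 24 h at 37 °C, 5% CO2. Test compound (1×10−15 to 1×10−2 M) for 24 h; tert‐butylhydroquinone as positive control. Luciferase read after PBS washes and Tris/Triton lysis. IR = signal/mean unexposed; ECIR1.5 by linear fit for IR<4. Imaged confluency versus unexposed cells gave IC10 from the linear range.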
(Reporter assays use an easily measured gene product as a stand-in for the process of interest.)

Another data set relates to SARS‐CoV‐2 (B.3 strain). As to the kind of experiment: Vero-E6 SARS-CoV-2 plaque reduction assay. It counts as cell-based.
The target of data set [2] is human adenosine A2A receptors (Homo sapiens, UniProt P29274). As to the kind of experiment: Radioligand competition binding assay with [3H]CGS-21680. In outline: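 Membranes from CHO-S cells recombinantly expressing the human adenosine A2A receptor. Competition with the A2A-selective agonist radioligand [3H]CGS-21680. Test compound run at concentrations from 10 nM to 100 μM. Read-out is % inhibition of radioligand binding, with Ki estimated; n=3.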
Chain of human adenosine A2A receptors (P29274 whole entry): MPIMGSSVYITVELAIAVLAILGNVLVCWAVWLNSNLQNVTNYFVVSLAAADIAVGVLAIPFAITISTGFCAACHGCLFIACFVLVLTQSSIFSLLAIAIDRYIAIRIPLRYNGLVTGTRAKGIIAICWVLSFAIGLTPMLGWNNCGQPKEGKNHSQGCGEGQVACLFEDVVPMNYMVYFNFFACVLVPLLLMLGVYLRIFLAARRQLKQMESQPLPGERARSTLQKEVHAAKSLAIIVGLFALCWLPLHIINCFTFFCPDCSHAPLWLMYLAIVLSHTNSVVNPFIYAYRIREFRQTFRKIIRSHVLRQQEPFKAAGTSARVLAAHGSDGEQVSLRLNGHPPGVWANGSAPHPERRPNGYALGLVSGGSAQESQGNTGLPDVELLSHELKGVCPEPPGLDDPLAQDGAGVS
A general note: Loss of bound radioactivity is the signal in a displacement assay; it reports binding, not function.

[3] abbreviates: read-out: % inhibition of radioligand binding.

Chain of human serum albumin (P02768 25-609): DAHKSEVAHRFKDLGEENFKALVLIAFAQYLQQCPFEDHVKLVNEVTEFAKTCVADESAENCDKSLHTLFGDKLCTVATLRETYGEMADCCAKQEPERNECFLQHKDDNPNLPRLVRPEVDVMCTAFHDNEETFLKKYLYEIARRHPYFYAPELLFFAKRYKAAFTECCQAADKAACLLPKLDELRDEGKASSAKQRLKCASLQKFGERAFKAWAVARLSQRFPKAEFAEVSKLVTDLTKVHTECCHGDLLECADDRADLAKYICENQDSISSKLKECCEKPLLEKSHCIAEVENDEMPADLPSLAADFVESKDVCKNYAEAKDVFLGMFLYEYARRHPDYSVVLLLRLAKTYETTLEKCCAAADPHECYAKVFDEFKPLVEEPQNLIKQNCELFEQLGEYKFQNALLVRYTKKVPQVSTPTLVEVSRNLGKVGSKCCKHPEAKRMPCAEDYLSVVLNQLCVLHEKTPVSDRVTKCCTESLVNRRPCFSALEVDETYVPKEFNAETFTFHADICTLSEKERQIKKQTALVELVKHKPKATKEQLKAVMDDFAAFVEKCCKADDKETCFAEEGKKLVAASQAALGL

Compound `C=C1CCC2[C@](C)(C(=O)NCCc3ccccc3)[C@H](O)CC[C@@]2(C)[C@@H]1C/C=C1/C(=O)OC[C@H]1O` (stereo partly drawn) [16 b, (1S,2R,4aS,5R)‐2‐Hydroxy‐5‐[(2E)‐2‐[(4S)‐4‐hydroxy‐2‐oxo‐tetrahydrofuran‐3‐ylidene]ethyl]‐1,4 a‐dimethyl‐6‐methylene‐N‐(2‐phenylethyl)decalin‐1‐carboxamide] yielded a chromatographic logD in data set [1] of 2.5. Further, the unbound share (fraction unbound) at human serum albumin is 0.62. For the same compound, the “ARE specificity ratio, SR” value with NRF2‐ARE pathway turned out to be 10.8.
With `CC(C)(C)c1cc(O)ccc1O` [Tert‐butylhydroquinone, reference compound], the ECIR1.5 with NRF2‐ARE pathway (effect concentration causing an induction ratio (IR) of 1.5, linear model, 24 h) was 3.4 ± 0.2 µM.
On to `C=C1CCC2[C@](C)(C(=O)NCCC)[C@H](O)CC[C@@]2(C)[C@@H]1C/C=C1/C(=O)OC[C@H]1O` (stereo partly drawn) [16 a, (1S,2R,4aS,5R)‐2‐Hydroxy‐5‐[(2E)‐2‐[(4S)‐4‐hydroxy‐2‐oxo‐tetrahydrofuran‐3‐ylidene]ethyl]‐1,4 a‐dimethyl‐6‐methylene‐N‐propyl‐decalin‐1‐carboxamide], for which the chromatographic logD in data set [1] worked out at 1.9. Further, the fraction unbound at human serum albumin was 0.17. The “ARE specificity ratio, SR” value in the data set on NRF2‐ARE pathway was found to be 35.6.
With `C=C1CCC2[C@](C)(CO)[C@H](O)CC[C@@]2(C)[C@@H]1CCC1C(=O)OC[C@H]1O` (stereo partly drawn) [Compound 11, (4S)‐3‐[2‐[(1R,5R,6R,8aS)‐6‐Hydroxy‐5‐(hydroxymethyl)‐5,8 a‐dimethyl‐2‐methylene‐decalin‐1‐yl]ethyl]‐4‐hydroxy‐tetrahydrofuran‐2‐one], in the data set with SARS‐CoV‐2 (B.3 strain), the “Anti-SARS-CoV-2 activity (in words)” value is reported as “did not possess anti‐SARS‐CoV‐2 activities”.
Consider `C=C1CCC2[C@](C)(C(=O)NCCOCCOCCOCCOC)[C@H](O)CC[C@@]2(C)[C@@H]1C/C=C1/C(=O)OC[C@H]1O` (stereo partly drawn) [16 c, (1S,2R,4aS,5R)‐2‐Hydroxy‐5‐[(2E)‐2‐[(4S)‐4‐hydroxy‐2‐oxo‐tetrahydrofuran‐3‐ylidene]ethyl]‐N‐[2‐[2‐[2‐(2‐methoxy‐ethoxy)ethoxy]ethoxy]ethyl]‐1,4 a‐dimethyl‐6‐methylene‐decalin‐1‐carboxamide], for which, in data set [1], the chromatographic logD was found to be 1.3. For the same compound, the free fraction (fraction unbound) at human serum albumin is 0.08. In addition, the “ARE specificity ratio, SR” value in the data set on NRF2‐ARE pathway came to 13.3.
Turning to `C=C1CC[C@@H]2[C@](C)(CO)[C@H](O)CC[C@@]2(C)[C@@H]1C/C=C1/C(=O)OC[C@H]1O` [Compound 1, Andrographolide], in the data set with NRF2‐ARE pathway, the “ARE specificity ratio, SR” value is 19.4. Besides, in data set [2], the Ki was more than 100 µM. For the same compound, in data set [2] (setting [3]), the inhibition at 10 µM came to 7% and the inhibition at 100 µM turned out to be 33%. For the same compound, the “Effect on Vero-E6 cell proliferation (crystal violet staining)” value with Vero‐E6 cells (at 10 μM) is reported as “inhibited cell proliferation”. In addition, the “Toxicity on attached Vero-E6 cells” value with Vero‐E6 cells (at any concentration (0.5-10 μM)) was “did not show toxicity”.

Source of the values: PMC9015489 (Chemmedchem, 2022).
